Type in all cases: functional
Assay [1] deals with Bacillus subtilis. Briefly: Antibacterial activity against Bacillus subtilis P10C derived after 10 passage in presence of JBIR-100 after 16 to 18 hrs by microbroth dilution assay. An outline of the steps: (§1)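 Mutants were derived from B. subtilis ATCC 47096 in three independent cultures. Each was passaged 10 times every 24 h at 37 °C in LB, starting at 0.5× MIC and raised in 0.5× MIC steps. Isolates were restreaked three times on drug-free LB agar to confirm stability.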
On the technique in general: Dilution methods test growth across graded concentrations, often in twofold steps.

For assay [2], the system named is Bacillus subtilis. Kind of assay: Antibacterial activity against Bacillus subtilis P10B derived after 10 passage in presence of JBIR-100 after 16 to 18 hrs by microbroth dilution assay relative to Bacillus subtilis ATCC 47096.
Assay [3] deals with Bacillus subtilis. Briefly: Antibacterial activity against Bacillus subtilis P10A derived after 10 passage in presence of JBIR-100 after 16 to 18 hrs by microbroth dilution assay relative to Bacillus subtilis ATCC 47096.
Assay [4] relates to Bacillus subtilis. Briefly: Antibacterial activity against Bacillus subtilis P10C derived after 10 passage in presence of JBIR-100 after 16 to 18 hrs by microbroth dilution assay relative to Bacillus subtilis ATCC 47096.
Assay [5] deals with Bacillus subtilis. Briefly: Antibacterial activity against Bacillus subtilis ATCC 47096 after 16 to 18 hrs by microbroth dilution assay. An outline of the steps: (§2)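 Broth microdilution per CLSI in LB at 37 °C with aeration. Twofold serial dilutions from a starting concentration of 64 μM were added to wells holding ~5 × 10^4 CFU of the test strain. Turbidity was read after 16–18 h. MIC was taken as the lowest concentration with no visible growth.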

Assay [6] has as its system Bacillus subtilis. Kind of assay: Antibacterial activity against Bacillus subtilis P10A derived after 10 passage in presence of JBIR-100 after 16 to 18 hrs by microbroth dilution assay. An outline of the steps: as §1
The subject of assay [7] is Bacillus subtilis. Briefly: Antibacterial activity against Bacillus subtilis P10B derived after 10 passage in presence of JBIR-100 after 16 to 18 hrs by microbroth dilution assay. In outline:
as §1

Assay [8] is described as follows: Antifungal activity against Zygosaccharomyces rouxii after 40 to 42 hrs by microbroth dilution assay. In outline: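 CLSI microdilution in YPD at 30 °C with aeration. Two-fold serial dilutions started at 64 μM, with ~5 × 10^4 CFU per well. Incubation was extended to 40–42 h before turbidity inspection. The MIC was the lowest concentration inhibiting visible growth.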

Assay [9] can be described thus: Antifungal activity against Kluyveromyces lactis after 16 to 18 hrs by microbroth dilution assay. An outline of the steps:
(§3)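 Yeast grown in YPD at 30 °C with aeration. CLSI microdilution used two-fold dilutions from a 64 μM start and ~5 × 10^4 CFU per well. Visible turbidity was scored at 16–18 h. The MIC was the lowest concentration without visible growth.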

The test system of assay [10] is Escherichia coli. Kind of assay: Antibacterial activity against Escherichia coli DH5alpha after 16 to 18 hrs by microbroth dilution assay. As to conditions: DH5[alpha]. In outline:
(§4)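 CLSI microbroth dilution. Compound was two-fold serially diluted from a 64 μM starting concentration into wells holding ~5 × 10^4 CFU of the test strain. After 16–18 h incubation, the MIC was taken as the lowest concentration causing no visible turbidity.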

Assay [11] in a line: Antifungal activity against Saccharomyces cerevisiae after 16 to 18 hrs by microbroth dilution assay. In outline:
as §3

Assay [12] deals with Bacillus subtilis. Briefly: Bactericidal activity against Bacillus subtilis ATCC 47096 after 16 hrs. As to conditions: ATCC 47096, 16 h, read-out: MBC=>99.9.
Assay [13] concerns Debaryomyces hansenii. Kind of assay: Antifungal activity against Debaryomyces hansenii after 16 to 18 hrs by microbroth dilution assay. In outline:
as §3

Assay [14] relates to Bacillus thuringiensis. Kind of assay: Antibacterial activity against Bacillus sp. Al Hakam after 16 to 18 hrs by microbroth dilution assay. In outline:
(§5)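 Broth microdilution following CLSI, in LB at 37 °C with aeration. Starting at 64 μM, two-fold serial dilutions were added to wells holding ~5 × 10^4 CFU. Turbidity was inspected after 16–18 h. The MIC was the lowest concentration that inhibited visible growth.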

The test system of assay [15] is Bacillus subtilis. Kind of assay: Antibacterial activity against Bacillus subtilis subsp. subtilis str. 168 after 16 to 18 hrs by microbroth dilution assay. In outline:
as §5

Assay [16] relates to Mycolicibacterium smegmatis. Kind of assay: Antibacterial activity against Mycobacterium smegmatis NRRL B-14616 after 16 to 18 hrs by microbroth dilution assay. In outline:
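Broth microdilution following CLSI, in LB with 0.05% Tween 80 at 37 °C with aeration. Two-fold serial dilutions started at 64 μM, with ~5 × 10^4 CFU per well. Wells were read by visible turbidity after 16–18 h. The MIC was the lowest concentration preventing visible growth.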

The subject of assay [17] is Candida albicans. Kind of assay: Antifungal activity against Candida albicans after 16 to 18 hrs by microbroth dilution assay. In outline:
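CLSI microbroth dilution in YPD at 30 °C with aeration. Two-fold serial dilutions started at 128 μM, with ~5 × 10^4 CFU per well. Turbidity was inspected after 16–18 h. The MIC was the lowest concentration inhibiting visible growth.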

In assay [18] the test system is Bacillus subtilis. Briefly: Bactericidal activity against Bacillus subtilis ATCC 47096 at 8 to 32 uM after 16 hrs. In outline:
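Mid-exponential cultures (OD600 0.4, diluted 1000-fold from stationary cultures into LB) were treated with vehicle (DMSO), 8, 16 or 32 μM at 37 °C. OD595 was read every 10 min for 16 h with shaking between reads. Values were normalized to 0.4 at t = 0 and averaged over three independent cultures.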

Assay [19] relates to Bacillus subtilis. Briefly: Antibacterial activity against Bacillus subtilis ATCC 47096 assessed as induction of membrane depolarization after 30 mins by DiOC2(3) dye based flow cytometric analysis. In outline: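 Three independent LB cultures grown to OD600 0.5 were diluted into PBS containing DiOC2(3) with DMSO vehicle, 5 μM CCCP (positive control), or 0.1–1.0 μM compound. Cells were mixed 30 min at ~22 °C and analysed by flow cytometry. Red/green fluorescence ratio geometric means were normalized to vehicle.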

In assay [20] the test system is Bacillus cereus. Briefly: Antibacterial activity against Bacillus cereus ATCC 4342 after 16 to 18 hrs by microbroth dilution assay. In outline:
as §5

Assay [21] deals with Staphylococcus aureus. Kind of assay: Antibacterial activity against Methicillin-resistant Staphylococcus aureus USA300 after 16 to 18 hrs by microbroth dilution assay. An outline of the steps: as §2
The subject of assay [22] is Escherichia coli. Kind of assay: Antibacterial activity against Escherichia coli MC1061 after 16 to 18 hrs by microbroth dilution assay. An outline of the steps: as §4
Assay [23] deals with Bacillus subtilis. Briefly: Antibacterial activity against Bacillus subtilis ATCC 47096 assessed as induction of membrane damage after 30 mins by propidium iodide staining based fluorescent microscopic analysis. An outline of the steps:
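Cells grown in LB at 37 °C to OD600 0.5 were resuspended in PBS pH 7.4 with DMSO vehicle, 8, 32 or 64 μM compound for 30 min at ~22 °C. Cells were then washed, stained with 10 μM propidium iodide for 15 min, immobilized in agarose, and imaged by confocal fluorescence and DIC microscopy.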

Assay [24] concerns Enterococcus faecium. Briefly: Antibacterial activity against Vancomycin-resistant Enterococcus faecium U503 after 16 to 18 hrs by microbroth dilution assay. In outline:
as §2

The subject of assay [25] is Pseudomonas putida. Briefly: Antibacterial activity against Pseudomonas putida KT2440 after 16 to 18 hrs by microbroth dilution assay. In outline: as §4

Values after ≈ are worked out from the molar mass of the structure shown. Active and inactive are the calls of the source. The calls are words filed in the database; no cut-off is given here. Some results are limits rather than exact numbers.

Take `CO[C@H]1/C=C/O[C@@]2(C)Oc3c(C)c(O)c4c(O)c(c(/C=N/N5CCN(C)CC5)c(O)c4c3C2=O)NC(=O)/C(C)=C\C=C\[C@H](C)[C@H](O)[C@@H](C)[C@@H](O)[C@@H](C)[C@H](OC(C)=O)[C@@H]1C` [RIFAMPIN]: the minimum inhibitory concentration (MIC) in [1] turned out to be 0.125 µM; in assay [5], 0.0625 µM (≈ 0.0514 µg/mL); in [6] it was 0.25 µM; in [7], 0.125 µM. Moreover, the “fold change (FC)” value in [2], in [3] and in assay [4] was 2 - 4 throughout.

Regarding `CN[C@H](CC(C)C)C(=O)N[C@H]1C(=O)N[C@@H](CC(N)=O)C(=O)N[C@H]2C(=O)N[C@H]3C(=O)N[C@H](C(=O)N[C@H](C(=O)O)c4cc(O)cc(O)c4-c4cc3ccc4O)[C@H](O)c3ccc(c(Cl)c3)Oc3cc2cc(c3O[C@@H]2O[C@H](CO)[C@@H](O)[C@H](O)[C@H]2O[C@H]2C[C@](C)(N)[C@H](O)[C@H](C)O2)Oc2ccc(cc2Cl)[C@H]1O` [VANCOMYCIN], the MIC in assay [1] turned out to be 0.0625 µM; in assay [5] it was 0.125 µM (≈ 0.181 µg/mL); in assay [6] it was 0.125 µM; in [7], 0.0625 µM. Moreover, the “fold change (FC)” value in assay [2], in assay [3] and in assay [4] was 2 throughout.

For `O=C(N[C@H](CO)[C@H](O)c1ccc([N+](=O)[O-])cc1)C(Cl)Cl` [CHLORAMPHENICOL], the MIC in [1] was found to be 8 µM; in assay [5] it was 8 µM (≈ 2.59 µg/mL); in [6], 4 µM; in assay [7] it was 8 µM. In addition, the “fold change (FC)” value in [2], in assay [3] and in assay [4] was 2 in each case.

For `O=C(O)c1cn(C2CC2)c2cc(N3CCNCC3)c(F)cc2c1=O` [CIPROFLOXACIN], the minimum inhibitory concentration (MIC) in assay [1] is 0.125 µM; in assay [5], 0.125 µM (≈ 0.0414 µg/mL); in assay [6] it was 0.125 µM; in [7], 0.125 µM.

Regarding `NC[C@H]1O[C@H](O[C@H]2[C@H](O)[C@@H](O[C@H]3O[C@H](CO)[C@@H](O)[C@H](N)[C@H]3O)[C@H](N)C[C@@H]2N)[C@H](O)[C@@H](O)[C@@H]1O` [KANAMYCIN], the MIC in assay [1] amounted to 64 µM; in [5], 256 µM (≈ 124 µg/mL); in [6], 128 µM; in assay [7], 64 µM. For the same compound, the “fold change (FC)” value in assay [2], in [3] and in [4] was 2 - 4 in each case.

As to `CO[C@H]1/C=C/C=C(\C)C[C@H](C)[C@H](O)[C@H](C)/C=C(C)/C=C(\C)C(=O)O[C@@H]1[C@@H](C)[C@@H](O)[C@H](C)[C@@]1(O)C[C@@H](OC(=O)/C=C/C(=O)O)[C@H](C)[C@@H](C(C)C)O1`, the MIC was 32 µM (≈ 22.6 µg/mL) in assay [8]; above 64 µM in assay [9]; above 64 µM in assay [10]; 16 µM in assay [1]; above 64 µM in [11]; 8 µM (≈ 5.64 µg/mL) in assay [13]. Further, the MIC in assay [5] is 8 µM (≈ 5.64 µg/mL); in assay [14] it was 4 µM (≈ 2.82 µg/mL); in assay [15], 8 µM (≈ 5.64 µg/mL); in [16] it was above 64 µM; in assay [17] it was above 128 µM; in assay [6], 16 µM. For the same compound, the minimal inhibitory concentration (MIC) in assay [20] was 4 µM (≈ 2.82 µg/mL); in assay [21] it was 4 µM (≈ 2.82 µg/mL); in assay [22] it was above 64 µM; in [24], 16 µM (≈ 11.3 µg/mL); in [25] it was above 64 µM; in assay [7], 16 µM. Also, in assay [12], the minimal bactericidal concentration (MBC) was determined as 16 µM (≈ 11.3 µg/mL). In addition, the outcome in assay [18] was Active. Also, the Activity entry in assay [19] and in [23] was “Dose-dependent effect” each time.

As to `CC1(C)S[C@@H]2[C@H](NC(=O)[C@H](N)c3ccccc3)C(=O)N2[C@H]1C(=O)O` [AMPICILLIN], the MIC in [1] stood at 0.125 µM; in [5], 0.125 µM (≈ 0.0437 µg/mL); in assay [6] it was 0.125 µM; in assay [7], 0.125 µM.

Regarding `Oc1cc(Cl)ccc1Oc1ccc(Cl)cc1Cl` [TRICLOSAN], the minimum inhibitory concentration (MIC) in assay [1] came to 8 µM; in assay [5] it was 8 µM (≈ 2.32 µg/mL); in assay [6], 8 µM; in [7], 8 µM.

A word on the MIC: it is the lowest concentration found to suppress growth. In general, MBC refers to the lowest tested concentration that kills the bacteria rather than only halting them.
